# From PubChem
# Sampled rows, rich in hits. Any-hit rate of the full collection: about 5.8%.
# IDH1 mut inh – inhibitors of human IDH1 R132H. IDH1 R132H reductase, diaphorase/resazurin fluorescence, 60 min. inhibition, % at 10 µM. 0.18% of 70,000 active. O75874; in the data active = inhibition above about 34%; inconclusive = no clear call, values can overlap the other calls; inactive = below about 11%;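 also: 0% = DMSO and 100% = no enzyme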
# Pf Dd2 growth – P. falciparum Dd2 growth inhibition; SYBR Green, 72 h; active compounds read low; activity change, % at 10 µM; 2.3% of 94,000 active; in the data active = activity change below about -80%; inconclusive = no clear call, values can overlap the other calls
# GASC1 inh – KDM4C (human) demethylase inhibition; 0.15% of 96,000 active; GST-KDM4C 2-372, H3K9me3 peptide, LANCE TR-FRET; inhibition, % at 12.5 µM; Q9H3R0; AID 720574;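 active = mean replicate inhibition above about 25%, with at least 55% of replicates also reaching it, limit read from the data, passing the limit was not always enough; inconclusive = only one of those two conditions met; inactive = neither condition met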
# Target sequence (Q9H3R0 2-372 limits assumed): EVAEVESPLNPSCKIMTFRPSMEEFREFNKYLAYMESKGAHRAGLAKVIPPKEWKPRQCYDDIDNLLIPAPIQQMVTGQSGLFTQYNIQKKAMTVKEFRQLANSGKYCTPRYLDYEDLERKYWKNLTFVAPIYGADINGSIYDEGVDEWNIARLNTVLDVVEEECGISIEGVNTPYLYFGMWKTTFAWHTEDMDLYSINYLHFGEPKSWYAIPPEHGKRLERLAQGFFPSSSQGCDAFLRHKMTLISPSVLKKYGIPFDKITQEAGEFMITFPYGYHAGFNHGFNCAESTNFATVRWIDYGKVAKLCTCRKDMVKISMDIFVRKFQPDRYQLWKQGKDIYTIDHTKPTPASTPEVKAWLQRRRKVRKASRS
#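 Test system: N-terminal GST-fused human GASC-1 (KDM4C) fragment, residues 2-372; quantity: GASC-1 enzyme at 10 nM final in reaction; dosing: single dose; schedule: 30 min demethylation and 1 h detection at room temperature; signal: LANCE TR-FRET, excitation 340 nm, emissions 618 and 671 nm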
# Tcruzi prolif – blocks T. cruzi growth in NIH3T3 culture; inhibition, % at 8.34 µM; AID 624255; 5.9% of 77,000 active; T. cruzi beta-gal in NIH3T3, GalScreen luminescence, 90 h;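 active = mean inhibition above about 93%, with at least 55% of replicates each passing it, limit read from the data, passing the limit was not always enough; inconclusive = only one of those two conditions holds; inactive = neither condition holds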
# An asterisk follows results filed as active; ? = inconclusive; / = not tested or not shown; ! = not confirmed by another sample.
SMILES,IDH1 mut inh,Pf Dd2 growth,GASC1 inh,Tcruzi prolif
O=C(CCCCCC(=O)Nc1ccccc1O)N/N=C/[C@@H](O)[C@H](O)[C@H](O)CO,0,/,/,/
O=C(O)c1cc(N(Cc2ccccc2O)Cc2cc(O)ccc2O)ccc1O,41*,/,/,/
COc1ccc(S(=O)(=O)Nc2ccc3c(c2)C(=O)N([C@@H](C)CO)C[C@H](C)[C@@H](CN(C)C(=O)c2ccccc2)OCCCC[C@@H](C)O3)cc1,2,-89*,-1,5
C[C@@H]1CN([C@@H](C)CO)C(=O)Cc2cc(NC(=O)Nc3ccc(C(F)(F)F)cc3)ccc2O[C@H]1CN(C)CC1CCCCC1,0,-87*,-3,-25
CCCN(C)C[C@H]1Oc2cc(C#Cc3cccc(F)c3)ccc2S(=O)(=O)N([C@H](C)CO)C[C@H]1C,0,/,7,20
Cc1ccc(S(=O)(=O)N(C)C[C@@H]2OCCCC[C@@H](C)Oc3ccc(NC(=O)Nc4ccc(C(F)(F)F)cc4)cc3C(=O)N([C@H](C)CO)C[C@@H]2C)cc1,/,-82*,0,/
CN(C)C(=O)c1cccc(-c2ccc3c(c2)[C@@H]2[C@@H](CCN2C(=O)C2CC2)[C@H](CO)N3)c1,/,-23,1,68
CSc1ccccc1NC(=O)CN(c1cccc(F)c1)S(C)(=O)=O,-1,/,/,/
CC12CCCCC1C1(C=CC(=O)C=C1)C(c1ccccc1)=N2 (centres undefined),0,/,/,/
O=C(CN1CCN(S(=O)(=O)c2cccc([N+](=O)[O-])c2)CC1)Nc1cc(Cl)ccc1Cl,0,/,/,/
Cc1ccc(S(=O)(=O)N(C)C[C@@H]2Oc3ncc(C#Cc4ccc(F)cc4)cc3C(=O)N([C@H](C)CO)C[C@@H]2C)cc1,0,-47,-3,-9
CO[C@H]1CN(C)C(=O)c2ccc(NS(=O)(=O)CC(F)(F)F)cc2OC[C@H](C)N(C)C[C@@H]1C,/,-87*,-1,/
COc1ccc(S(=O)(=O)Nc2ccc3c(c2)C(=O)N([C@@H](C)CO)C[C@@H](C)[C@H](CN(C)C(=O)Nc2cccc4ccccc24)OCCCC[C@@H](C)O3)cc1,0,-33,-3,91
C[C@@H]1CCCCO[C@@H](CN(C)Cc2ccc(C(=O)Nc3ccccc3N)cc2)[C@@H](C)CN([C@H](C)CO)C(=O)c2cc(NS(=O)(=O)c3ccccc3)ccc2O1,0,-81*,-1,/
C[C@H]1CN([C@@H](C)CO)C(=O)c2cccc(N(C)C)c2O[C@@H]1CN(C)C(=O)Nc1ccc(C(F)(F)F)cc1,-1,-15,-1,40
COc1ccccc1C1CC(c2ccc(C)cc2)=NN1C(=O)CCC(=O)O (centres undefined),1,/,/,/
C[C@@H]1CN([C@@H](C)CO)C(=O)Cc2cc(NC(=O)Nc3ccccc3)ccc2O[C@H]1CN(C)Cc1ccc(-c2ccccc2)cc1,-6,-88*,-1,60
C[C@@H]1CN([C@H](C)CO)C(=O)Cc2cc(NC(=O)Nc3ccc4c(c3)OCO4)ccc2O[C@H]1CN(C)C(=O)Nc1ccc(C(F)(F)F)cc1,0,-27,-2,10
Cc1ccccc1-c1ccc2c(c1)O[C@@H](CN(C)Cc1ccncc1)[C@H](C)CN([C@H](C)CO)S2(=O)=O,1,-88*,0,93
COc1ccc(NC(=O)Nc2ccc3c(c2)C(=O)N([C@@H](C)CO)C[C@@H](C)[C@@H](CN(C)Cc2ccc(C(F)(F)F)cc2)OCCCC[C@H](C)O3)cc1,0,-76,0,75
O=C(c1ccc2c(c1)OCO2)N1CCCCN2[C@H](CO)[C@H](c3ccc(-c4ccccc4)cc3)[C@@H]2C1,/,-49,0,57
COc1cccc(C#Cc2ccc([C@H]3[C@@H](C#N)N(C(=O)c4ccccn4)[C@@H]3CO)cc2)c1,/,-66,-2,90
O=C(Nc1ccccc1)N1CCCCN2[C@H](CO)[C@H](c3ccc(C#CC4CC4)cc3)[C@@H]2C1,/,-5,0,76
C[C@H](CO)N1C[C@H](C)[C@@H](CN(C)C(=O)Nc2ccc(C(F)(F)F)cc2)OCCCC[C@H](C)Oc2ccc(NC(=O)Nc3ccc4c(c3)OCO4)cc2C1=O,/,-38,-4,119*
COc1ccc2c3c(n(C)c2c1)[C@H](CO)N(Cc1ccccc1F)CC31CCN(CC2CC2)CC1,/,-90*,2,/
SMILES,IDH1 mut inh,Pf Dd2 growth,GASC1 inh,Tcruzi prolif
C[C@@H]1CN([C@@H](C)CO)C(=O)c2cc(NC(=O)c3ccncc3)ccc2O[C@@H](C)CCCCO[C@@H]1CN(C)C(=O)Nc1cccc2ccccc12,-1,-84*,3,53
Cc1ccc(S(=O)(=O)Nc2ccc3c(c2)C(=O)N([C@H](C)CO)C[C@@H](C)[C@@H](CN(C)S(=O)(=O)c2ccc(F)cc2)OCCCC[C@H](C)O3)cc1,-1,-56,0,/
COCC(=O)N1CC2(C1)CN(Cc1ccccn1)[C@@H](CO)c1[nH]c3cc(OC)ccc3c12,/,-82*,-2,/
N#Cc1ccc(-c2ccc3c(c2)[C@H]2[C@H](CCN2C(=O)C2CCCC2)[C@H](CO)N3)cc1,/,-86*,/,/
COc1ccc(S(=O)(=O)N(C)C[C@@H]2OCCCC[C@H](C)Oc3ccc(NS(=O)(=O)c4ccc(C)cc4)cc3C(=O)N([C@H](C)CO)C[C@@H]2C)cc1,/,-62,0,113*
COc1cccc(NC(=O)N2[C@@H](CO)[C@H](c3ccccc3)[C@@H]2CNCC(C)C)c1,/,-91*,-1,/
Cc1ccc(S(=O)(=O)N2C[C@@H]3N[C@H](C2)C3c2ccc(-c3ccncc3)cc2)cc1 (some centres undefined),/,-81*!,1,/
CN(C)CCCC[C@@H]1NC(=O)[C@H]2C[C@@H](C(=O)NCc3ccc(F)cc3)[C@@H](c3ccc(O)cc3)N2C1=O,42*,/,/,/
CCC(=O)N1CCC2(CC1)CN(Cc1ccc(Cl)cc1)[C@H](CO)c1[nH]c3cc(OC)ccc3c12,/,-88*,-2,/
CCc1ccc(NC(=O)Cn2c(-c3nonc3N)nc3ccccc32)cc1,0,/,/,/
C[C@@H]1CCCCO[C@@H](CN(C)Cc2ccc(C(=O)Nc3ccccc3N)cc2)[C@@H](C)CN([C@H](C)CO)C(=O)c2cc(NC(=O)CCC(F)(F)F)ccc2O1,/,-92*,0,/
C/C=C/c1ccc([C@H]2[C@@H](CO)N(c3nc(C)c(C)s3)[C@@H]2CNCC(C)C)cc1,/,-96*,0,/
Cc1cc(C)c(C)c(OCC(O)Cn2cnc3ccccc32)c1 (centres undefined),0,/,/,/
